ChEMBL document CHEMBL1932986, “Synthesis and in vitro antimycobacterial activity of compounds derived from (R)- and (S)-2-amino-1-butanol - The crucial role of the configuration” (Eur J Med Chem, 2012)
In brackets after ≈: the same amount, converted by molar mass. Activity calls are given as the source filed them. The rule behind the calls is not given here.

What was measured:
Type in all cases: functional
[1] = system: Mycobacterium tuberculosis; test: Antimycobacterial activity against Mycobacterium tuberculosis H37Rv after 45 days
Procedure, shortened: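 Canetti proportion method. Compound in DMSO is added to Löwenstein–Jensen egg medium before coagulation (30 min, 85 °C), tested at three levels plus a lower one where needed. Tubes are inoculated with H37Rv at 10⁵ cells/ml and incubated 45 days at 37 °C. Colony counts versus drug-free control give percentage inhibition.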

[2] = system: Bacillus subtilis; test: Antibacterial activity against Bacillus subtilis ATCC 6633 at 50 mg/ml after 24 hrs by agar diffusion test; settings: for zone of inhibition at 50000 µg/mL: ATCC 6633, 24 h, read-out: DIZ
Procedure, shortened: (§1)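 Agar diffusion: wells in agar filled with […] DMSO solution of compound at various concentrations; diameter of clear zone around application point measured. Bacteria grown 24 h at 37 °C on nutrient agar. Compounds first screened at 50 mg/ml; those active then tested at lower concentrations. Bracketed value = lowest concentration (mg/ml) giving zone >11 mm, reported only if activity retained at ≤1.25 mg/ml.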

[3] = system: Bacillus; test: Antibacterial activity against Bacillus idosus B 241 at 50 mg/ml after 24 hrs by agar diffusion test; settings: for zone of inhibition at 50000 µg/mL: B 241, 24 h, read-out: DIZ; procedure, shortened: as §1
[4] = system: Priestia megaterium; test: Antibacterial activity against Bacillus megaterium NRRL 1353895 at 50 mg/ml after 24 hrs by agar diffusion test; settings: for zone of inhibition at 50000 µg/mL: NRRL 1353895, 24 h, read-out: DIZ; procedure, shortened: as §1
[5] = system: Bacillus mycoides; test: Antibacterial activity against Bacillus mycoides DSMZ 274 at 50 mg/ml after 24 hrs by agar diffusion test; settings: for zone of inhibition at 50000 µg/mL: DSMZ 274, 24 h, read-out: DIZ; procedure, shortened: as §1
[6] = system: Bacillus cereus; test: Antibacterial activity against Bacillus cereus ATCC 11778 at 50 mg/ml after 24 hrs by agar diffusion test; settings: for zone of inhibition at 50000 µg/mL: ATCC 11778, 24 h, read-out: DIZ; procedure, shortened: as §1
[7] = system: Acinetobacter johnsonii; test: Antibacterial activity against Acinetobacter johnsonii ATCC 17909 at 50 mg/ml after 24 hrs by agar diffusion test; settings: for zone of inhibition at 50000 µg/mL: ATCC 17909, 24 h, read-out: DIZ; procedure, shortened: as §1
[8] = system: Staphylococcus aureus; test: Antibacterial activity against Staphylococcus aureus NRRL B 313 at 50 mg/ml after 24 hrs by agar diffusion test; settings: for zone of inhibition at 50000 µg/mL: NRRL B 313, 24 h, read-out: DIZ
Procedure, shortened: (§2)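 Agar diffusion: bacteria grown 24 h at 37 °C on nutrient agar. Wells in the agar are filled with […] of compound solution in DMSO at various concentrations. The diameter of the clear zone around the application point is measured. Bracketed values give the lowest concentration (mg/ml) that produces a zone >11 mm. A first screen is run at 50 mg/ml.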

[9] = system: Micrococcus luteus; test: Antibacterial activity against Sarcina lutea ATCC 9341 at 50 mg/ml after 24 hrs by agar diffusion test; settings: for zone of inhibition at 50000 µg/mL: ATCC 9341, 24 h, read-out: DIZ; procedure, shortened: as §2
[10] = system: Micrococcus luteus; test: Antibacterial activity against Micrococcus luteus ATCC 9631 at 50 mg/ml after 24 hrs by agar diffusion test; settings: for zone of inhibition at 50000 µg/mL: ATCC 9631, 24 h, read-out: DIZ; procedure, shortened: as §1
[11] = system: Escherichia coli; test: Antibacterial activity against Escherichia coli ATCC 8739 at 50 mg/ml after 24 hrs by agar diffusion test; settings: for zone of inhibition at 50000 µg/mL: ATCC 8739, 24 h, read-out: DIZ; procedure, shortened: as §1
[12] = system: Candida tropicalis; test: Antifungal activity against Candida tropicalis ATCC 20336 at 50 mg/ml after 72 hrs by agar diffusion test; settings: for zone of inhibition at 50000 µg/mL: ATCC 20336, 72 h, read-out: DIZ
Procedure, shortened: (§3)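 Agar diffusion: yeasts grown on yeast peptone dextrose agar and fungi on potato dextrose agar. Wells are filled with […] of compound solution in DMSO at various concentrations, and the clear-zone diameter is measured. Bracketed values give the lowest concentration (mg/ml) that produces a zone >11 mm. A first screen is run at 50 mg/ml.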

[13] = system: Saccharomyces cerevisiae; test: Antifungal activity against Saccharomyces cerevisiae ATCC 9763 at 50 mg/ml after 72 hrs by agar diffusion test; settings: for zone of inhibition at 50000 µg/mL: ATCC 9763, 72 h, read-out: DIZ; procedure, shortened: as §3
[14] = system: Penicillium chrysogenum; test: Antifungal activity against Penicillium chrysogenum CECT 2802 at 50 mg/ml after 72 hrs by agar diffusion test; settings: for zone of inhibition at 50000 µg/mL: CECT 2802, 72 h, read-out: DIZ; procedure, shortened: as §3

SMILES: CC[C@H](CO)NCc1ccc2ccccc2c1
- MIC [1]: > 21.8 µM
- zone of inhibition at 50000 µg/mL [2]: 19 mm
- zone of inhibition at 50000 µg/mL [3]: 19 mm
- zone of inhibition at 50000 µg/mL [4]: 17 mm
- zone of inhibition at 50000 µg/mL [5]: 17 mm
- zone of inhibition at 50000 µg/mL [6]: 14 mm
- zone of inhibition at 50000 µg/mL [7]: 17 mm
- zone of inhibition at 50000 µg/mL [8]: 19 mm
- zone of inhibition at 50000 µg/mL [9]: 17 mm
- zone of inhibition at 50000 µg/mL [10]: 19 mm
- zone of inhibition at 50000 µg/mL [11]: 22 mm
- zone of inhibition at 50000 µg/mL [12]: 10 mm
- zone of inhibition at 50000 µg/mL [13]: 10 mm
- zone of inhibition at 50000 µg/mL [14]: 35 mm

SMILES: CC[C@H](CO)NCc1ccncc1
- MIC [1]: 27.7 µM (≈ 5 µg/mL)
- diameter of the inhibition zone (DIZ) [2]: inactive
- diameter of the inhibition zone (DIZ) [3]: inactive
- diameter of the inhibition zone (DIZ) [4]: inactive
- diameter of the inhibition zone (DIZ) [5]: inactive
- diameter of the inhibition zone (DIZ) [6]: inactive
- diameter of the inhibition zone (DIZ) [7]: inactive
- diameter of the inhibition zone (DIZ) [8]: inactive
- diameter of the inhibition zone (DIZ) [9]: inactive
- diameter of the inhibition zone (DIZ) [10]: inactive
- diameter of the inhibition zone (DIZ) [11]: inactive
- diameter of the inhibition zone (DIZ) [12]: inactive
- diameter of the inhibition zone (DIZ) [13]: inactive
- diameter of the inhibition zone (DIZ) [14]: inactive

SMILES: CC[C@H](CO)NCc1ccc(-c2ccccc2)cc1
- MIC [1]: > 19.6 µM
- zone of inhibition at 50000 µg/mL [2]: 18 mm
- zone of inhibition at 50000 µg/mL [3]: 18 mm
- zone of inhibition at 50000 µg/mL [4]: 19 mm
- zone of inhibition at 50000 µg/mL [5]: 18 mm
- zone of inhibition at 50000 µg/mL [6]: 15 mm
- zone of inhibition at 50000 µg/mL [7]: 20 mm
- zone of inhibition at 50000 µg/mL [8]: 20 mm
- zone of inhibition at 50000 µg/mL [9]: 17 mm
- zone of inhibition at 50000 µg/mL [10]: 17 mm
- zone of inhibition at 50000 µg/mL [11]: 28 mm
- zone of inhibition at 50000 µg/mL [12]: 18 mm
- zone of inhibition at 50000 µg/mL [13]: 18 mm
- zone of inhibition at 50000 µg/mL [14]: 40 mm

SMILES: CC[C@H](CO)Nc1ncccn1
- MIC [1]: > 29.9 µM
- diameter of the inhibition zone (DIZ) [2]: inactive
- diameter of the inhibition zone (DIZ) [3]: inactive
- diameter of the inhibition zone (DIZ) [4]: inactive
- diameter of the inhibition zone (DIZ) [5]: inactive
- zone of inhibition at 50000 µg/mL [6]: 12 mm
- diameter of the inhibition zone (DIZ) [7]: inactive
- diameter of the inhibition zone (DIZ) [8]: inactive
- diameter of the inhibition zone (DIZ) [9]: inactive
- diameter of the inhibition zone (DIZ) [10]: inactive
- diameter of the inhibition zone (DIZ) [11]: inactive
- diameter of the inhibition zone (DIZ) [12]: inactive
- diameter of the inhibition zone (DIZ) [13]: inactive
- diameter of the inhibition zone (DIZ) [14]: inactive

SMILES: CC[C@H](CO)NC(c1ccccc1)(c1ccccc1)c1ccccc1
- MIC [1]: > 15.1 µM
- zone of inhibition at 50000 µg/mL [2]: 12 mm
- diameter of the inhibition zone (DIZ) [3]: inactive
- diameter of the inhibition zone (DIZ) [4]: inactive
- diameter of the inhibition zone (DIZ) [5]: inactive
- diameter of the inhibition zone (DIZ) [6]: inactive
- diameter of the inhibition zone (DIZ) [7]: inactive
- diameter of the inhibition zone (DIZ) [8]: inactive
- diameter of the inhibition zone (DIZ) [9]: inactive
- diameter of the inhibition zone (DIZ) [10]: inactive
- diameter of the inhibition zone (DIZ) [11]: inactive
- diameter of the inhibition zone (DIZ) [12]: inactive
- diameter of the inhibition zone (DIZ) [13]: inactive
- diameter of the inhibition zone (DIZ) [14]: inactive
